Measured values published in ChEMBL document CHEMBL1150119, “Cytotoxic germacranolides from Inula verbascifolia subsp. methanea” (J Nat Prod, 2002).
Converted amounts (≈) assume the structure as drawn.

Tests used:
Type in all cases: functional, cell-based
MCF7 = test: Cytotoxicity against human MCF7 cells expressing estrogen receptor after 48 hrs by MTT assay; settings: MCF7, 48 h
Summary of the method: (§1)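 Adherent human tumor cells kept in DMEM with 10% FBS, penicillin and streptomycin, at 37 °C under 5% CO₂ and 85% humidity, and subcultured with trypsin-EDTA. Cells were seeded at 5000/well and compounds in DMSO were added 24 h later. After 48 h, medium was swapped for MTT (1 mg/mL final, serum-free phenol-red-free RPMI) for 4 h. Formazan was dissolved in 2-propanol and read at 550 nm against 690 nm reference.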

HT-29 = test: Cytotoxicity against human HT-29 cells after 48 hrs by MTT assay; settings: HT-29, 48 h; summary of the method: as §1
LNCaP = test: Cytotoxicity against human LNCAP cells expressing androgen receptor after 48 hrs by MTT assay; summary of the method: as §1
HCT-116 = test: Cytotoxicity against human HCT116 cells after 48 hrs by MTT assay; settings: HCT-116, 48 h; summary of the method: as §1
[1] = Cytotoxicity against human HRT18 cells after 48 hrs by MTT assay; settings: HRT-18, 48 h; summary of the method: as §1
PC-3 = test: Cytotoxicity against human PC3 cells after 48 hrs by MTT assay; settings: PC-3, 48 h; summary of the method: as §1

| Structure (SMILES) | IC50 (MCF7) [µg/mL] | IC50 (HT-29) [µg/mL] | IC50 (LNCaP) [µg/mL] | IC50 (HCT-116) [µg/mL] | IC50 [1] [µg/mL] | IC50 (PC-3) [µg/mL] |
| --- | --- | --- | --- | --- | --- | --- |
| C=C1C(=O)O[C@@H]2[C@H]3O[C@]3(C)CC/C=C(\C)[C@@H](OC(=O)CC(C)(C)O)C[C@@H]12 | > 40 | 17.5 (≈ 48 µM) | 34.2 (≈ 93.8 µM) | 14.1 (≈ 38.7 µM) | 14.9 (≈ 40.9 µM) | 18.2 (≈ 49.9 µM) |
| COc1cccc2c1C(=O)c1c(O)c3c(c(O)c1C2=O)C[C@@](O)(C(C)=O)C[C@@H]3O[C@H]1C[C@H](N)[C@H](O)[C@H](C)O1.Cl [DAUNORUBICIN HYDROCHLORIDE] | 0.12 | 0.072 | 0.011 | 0.28 | 0.11 | 0.23 |
| C=C1C(=O)O[C@@H]2[C@H]3O[C@]3(C)CC/C=C(\C)[C@@H](OC(=O)CC(C)(O)CC)C[C@@H]12 (some centres undefined) | > 40 | 11.7 (≈ 30.9 µM) | 30.2 (≈ 79.8 µM) | 7.1 (≈ 18.8 µM) | 8.75 (≈ 23.1 µM) | 15.7 (≈ 41.5 µM) |
| C=C1C(=O)O[C@@H]2[C@H]3O[C@]3(C)CC/C=C(\C)[C@@H](OC(=O)C(C)C(C)O)C[C@@H]12 (some centres undefined) | > 40 | 11.7 (≈ 32.1 µM) | 25.4 (≈ 69.7 µM) | 0.39 (≈ 1.07 µM) | 13.4 (≈ 36.8 µM) | 11.3 (≈ 31 µM) |
